The values that follow come from ChEMBL document CHEMBL4330057, “Second generation of diazachrysenes: Protection of Ebola virus infected mice and mechanism of action” (Eur J Med Chem, 2019).

Series [1] is described as follows: Toxicity in 6 hrs post fertilized zebrafish embryo assessed as tail detachment up to 50 uM up to 120 hrs post fertilization by inverted microscopic method. Also on record: species or system Danio rerio. The settings on record: in vivo.
A short description of series [2]: Myelotoxicity in 6 hrs post fertilized transgenic mpx:GFP zebrafish embryo assessed as reduction in neutrophil occurrence up to 20 uM measured at 72 hrs hrs post fertilization by fluorescence assay. Also on record: species or system Danio rerio. The procedure, abridged: (§1)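 Tg(mpx:GFP) zebrafish embryos with GFP-labelled neutrophils were treated with compound. At 72 hpf, neutrophil fluorescence of the whole embryo and neutrophil occurrence were assessed.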

Series [3] can be described thus: Toxicity in 6 hrs post fertilized zebrafish embryo assessed as teratogenic effect by measuring effect on blood circulation up to 50 uM up to 120 hrs post fertilization by inverted microscopic method. Also on record: species or system Danio rerio. The conditions noted are these: in vivo.
In series [4] the test system is HeLa. Nature of the series: Induction of lysosomotropism in human HeLa cells infected with Ebolavirus assessed as increase in fluorescence intensity of acid compartments at 2 uM for 1 hr by Lysosensor DND189 staining based assay. It is filed as functional, cell-based. The essentials: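 HeLa cells were pretreated 1 h with compound (Bafilomycin A1 at 0.01 μM as acidification control), then stained with LysoSensor DND 189 for 10 min and washed. Live imaging at Ex/Em 443/505 nm. Fluorescence intensity per area was quantified by image analysis. Eight wells per point, about 3000 cells/well, mean ± SD, three independent experiments.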

Series [5] can be described thus: Selectivity index, ratio of toxic concentration for hepatotoxicity in transgenic l-fabp:EGFP zebrafish embryo to EC50 for Ebolavirus H. sapiens-wt/1995/Kikwit-9510621. It is filed as toxicity. The settings on record: read-out: Selectivity Index.
Series [6] is described as follows: Toxicity in 6 hrs post fertilized zebrafish embryo assessed as teratogenic effect by measuring liver morphology and color up to 50 uM up to 120 hrs post fertilization by inverted microscopic method. It is filed as tissue-based, Danio rerio. The settings on record: in vivo.
Series [7] can be described thus: Toxicity in 6 hrs post fertilized zebrafish embryo assessed as teratogenic effect by measuring yolk edema up to 50 uM up to 120 hrs post fertilization by inverted microscopic method. The arrangement: species or system Danio rerio. The settings on record: in vivo.
Series [8] can be described thus: Toxicity in 6 hrs post fertilized zebrafish embryo assessed as mortality up to 120 hrs post fertilization. The arrangement: species or system Danio rerio. The settings on record: in vivo.
A further series has as its target Albumin (Homo sapiens, UniProt P02768). Nature of the series: Binding affinity to human serum albumin at compound to protein molar ratio of 1:20 after 10 mins by fluorescence spectral analysis. It is filed as ADME. The conditions noted are these: isolated protein. The procedure, abridged: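 Protein fluorescence spectra recorded while compound was added in increasing amounts. Stern-Volmer binding constant (KSV) derived from the fluorescence change.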

In series [9] the test system is Ebolavirus. Nature of the series: Antiviral activity against Ebolavirus infected in mouse assessed as protection against viral infection at 10 mg/kg/day relative to control. It is filed as functional.
A short description of series [10]: Cytotoxicity against human HeLa cells after 2 hrs by high content imaging analysis. It is filed as cell-based.
In series [11] the test system is Ebolavirus. Briefly: Antiviral activity against Ebolavirus H. sapiens-wt/1995/Kikwit-9510621 infected in human HeLa cells assessed as inhibition of viral infection at 2 uM pretreated for 2 hrs followed by viral infection and measured after 24 hrs by EboV GP immunostaining based high content imaging analysis. It is filed as functional, organism-based.
Series [12] relates to Ebolavirus. Briefly: Antiviral activity against Ebolavirus. The conditions noted are these: Orthoebolavirus. It is filed as functional, organism-based.
A short description of series [13]: Cytotoxicity against HFF after 2 hrs by high content imaging analysis. The conditions noted are these: human, HFF cells. It is filed as cell-based.
Series [14] is described as follows: Toxicity in 6 hrs post fertilized zebrafish embryo assessed as teratogenic effect by measuring malformation of sacculi/otoliths up to 50 uM up to 120 hrs post fertilization by inverted microscopic method. The arrangement: species or system Danio rerio. The conditions noted are these: in vivo.
Series [15] deals with Ebolavirus. Briefly: Antiviral activity against Ebolavirus H. sapiens-wt/1995/Kikwit-9510621 infected in human HeLa cells assessed as inhibition of viral infection at 2 uM treated for 2 hrs after viral infection and measured after 24 hrs by EboV GP immunostaining based high content imaging analysis. It is filed as functional, organism-based.
Series [16] can be described thus: Myelotoxicity in 6 hrs post fertilized transgenic mpx:GFP zebrafish embryo assessed as reduction in neutrophil occurrence up to 40 uM measured at 72 hrs hrs post fertilization by fluorescence assay. The arrangement: species or system Danio rerio. The procedure, abridged: as §1
Series [17] is described as follows: Clearance in human liver microsomes after 1 hr. It is filed as ADME, Microsome. The conditions noted are these: read-out: CLH. The procedure, abridged: (§2)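 Substrate depletion with mouse or human liver microsomes, 1 h at 37 °C. Clearance (μL/min/mg) and half-life derived.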
Series [18] deals with Vesicular stomatitis virus. Briefly: Antiviral activity against VSV expressing GFP infected in human HeLa cells assessed as inhibition of viral infection at 50 uM pre-incubated for 2 hrs followed by viral infection and measured after 6 hrs by cell mask deep red staining based assay. It is filed as functional, organism-based. The essentials:
(§3)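 HeLa cells pretreated 2 h with compound, then infected with rVSV-EBOV-GP-GFP (8 h) or VSV-GFP (6 h), and stained with Cell Mask Deep Red. Relative inhibition = 1 minus (% GFP-expressing cells normalised to mock). Mean ± SD of three replicates, representative of three independent experiments.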

Series [19] deals with HeLa. Nature of the series: Induction of lysosome suppression in human HeLa cells assessed as vesicular compartment expansion pretreated for 2 hrs by uranyl acetate staining based transmission electron microscopic method. It is filed as functional, subcellular. The procedure, abridged: (§4)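 HeLa cells mock-treated or treated 2 h with compound, then left uninfected or infected with rVSV-EBOV-GP-GFP for 2 h or 6 h. Processed for transmission electron microscopy to examine vesicular compartments.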

Series [20] can be described thus: Solubility of the compound in pH 7.4 buffer by laser nephelometric method. It is filed as physicochemical. The procedure, abridged: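 Solubility at pH 7.4 was measured by laser nephelometry (light scattering), in triplicate.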
In another series the test system is Zaire ebolavirus. Nature of the series: Antiviral activity against Ebolavirus Mayinga infected in Balb/c mouse assessed as protection against viral infection at 1 to 5 mg/kg, ip administered 2 hrs prior to viral infection daily for 6 days and measured for 14 days relative to control. It is filed as functional, 1976.
Series [21] in a line: Hepatotoxicity in 6 hrs post fertilized transgenic l-fabp:EGFP zebrafish embryo assessed as change in liver area index up to 30 uM up to 120 hrs post fertilization by fluorescence assay. It is filed as toxicity, Danio rerio. The settings on record: in vivo. The procedure, abridged: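 Tg(l-fabp:EGFP) zebrafish embryos exposed from 6 hpf. At 120 hpf, liver area index (liver area/lateral body area) and liver fluorescence assessed by in vivo imaging.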

For a further series, the target named is Cytochrome P450 2C19 (Homo sapiens, UniProt P33261). Briefly: Inhibition of CYP2C19 (unknown origin) using CEC as substrate. It is filed as ADME. The essentials:
(§5)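 CYP IC50 was taken from the net fluorescent signal after incubation at 37 °C for a set time with active cytochrome P450 enzyme and a fluorescent probe substrate.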

The nature of series [22]: Half life in mouse liver microsomes. It is filed as ADME, Microsome. The procedure, abridged:
as §2
(Microsomes from liver hold many membrane-bound enzymes, among them those of drug oxidation.)

The test system of series [23] is HeLa. Nature of the series: Induction of lysosome suppression in human HeLa cells assessed as vesicular compartment expansion pretreated for 2 hrs followed by VSV pseudotyped EBOV-GP-GFP infection for 2 to 6 hrs by uranyl acetate staining based transmission electron microscopic method. It is filed as functional, subcellular. The procedure, abridged: as §4
The subject of series [24] is Vesicular stomatitis virus. Briefly: Antiviral activity against VSV expressing GFP infected in human HeLa cells assessed as inhibition of viral infection at 2 uM pre-incubated for 2 hrs followed by viral infection and measured after 6 hrs by cell mask deep red staining based assay. It is filed as functional, organism-based. The procedure, abridged:
as §3

A short description of series [25]: Acute toxicity in C57Bl/6 mouse assessed as effect on appearance at 20 mg/kg/day, ip qd for 7 days measured twice daily for 28 days. The conditions noted are these: in vivo, 672 h. It is filed as organism-based. The essentials: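 Six healthy mice received 20 mg/kg i.p. once daily for seven doses. Behaviour and appearance observed twice daily for 28 days after the last dose.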

For a further series, the target named is Cytochrome P450 3A4 (Homo sapiens, UniProt P08684). Nature of the series: Inhibition of CYP3A4 (unknown origin) using 7-benzyloxyquinoline as substrate. It is filed as ADME. The essentials:
as §5

Series [26] is described as follows: Clearance in mouse liver microsomes after 1 hr. It is filed as ADME, Microsome. The settings on record: read-out: CLH. The procedure, abridged: as §2

SMILES strings stand for the structures. Calls of active or inactive are those of the source.

Sequence of Albumin (P02768 whole entry): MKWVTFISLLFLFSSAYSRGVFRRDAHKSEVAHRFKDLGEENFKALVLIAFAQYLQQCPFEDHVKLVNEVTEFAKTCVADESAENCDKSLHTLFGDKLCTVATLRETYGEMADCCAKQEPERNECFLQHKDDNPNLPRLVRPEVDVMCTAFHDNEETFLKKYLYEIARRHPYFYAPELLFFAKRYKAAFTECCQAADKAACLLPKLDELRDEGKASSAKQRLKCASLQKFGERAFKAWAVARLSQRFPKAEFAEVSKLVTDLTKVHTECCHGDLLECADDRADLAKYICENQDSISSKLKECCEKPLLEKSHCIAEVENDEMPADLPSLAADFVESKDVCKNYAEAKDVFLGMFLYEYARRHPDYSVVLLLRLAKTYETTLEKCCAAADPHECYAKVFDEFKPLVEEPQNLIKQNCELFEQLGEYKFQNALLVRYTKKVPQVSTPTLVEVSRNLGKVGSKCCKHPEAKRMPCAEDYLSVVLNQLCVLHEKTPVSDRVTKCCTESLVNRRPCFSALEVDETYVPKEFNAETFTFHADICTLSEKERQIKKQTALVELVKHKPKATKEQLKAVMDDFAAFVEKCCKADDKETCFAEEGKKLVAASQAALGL
Sequence of Cytochrome P450 2C19 (P33261 whole entry): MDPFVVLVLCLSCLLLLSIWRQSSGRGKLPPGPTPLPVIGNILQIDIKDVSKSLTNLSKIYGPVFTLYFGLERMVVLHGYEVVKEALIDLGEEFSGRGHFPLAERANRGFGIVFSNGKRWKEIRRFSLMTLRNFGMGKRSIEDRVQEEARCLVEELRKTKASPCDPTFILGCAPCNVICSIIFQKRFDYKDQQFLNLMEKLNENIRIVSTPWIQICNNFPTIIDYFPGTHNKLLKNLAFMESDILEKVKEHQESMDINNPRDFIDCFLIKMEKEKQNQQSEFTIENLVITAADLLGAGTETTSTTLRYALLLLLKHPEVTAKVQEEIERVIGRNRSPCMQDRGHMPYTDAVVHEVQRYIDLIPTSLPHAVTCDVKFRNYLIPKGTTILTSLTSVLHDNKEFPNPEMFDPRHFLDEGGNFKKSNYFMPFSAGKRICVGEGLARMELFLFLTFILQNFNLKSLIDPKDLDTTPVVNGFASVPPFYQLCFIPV
Sequence of Cytochrome P450 3A4 (P08684 whole entry): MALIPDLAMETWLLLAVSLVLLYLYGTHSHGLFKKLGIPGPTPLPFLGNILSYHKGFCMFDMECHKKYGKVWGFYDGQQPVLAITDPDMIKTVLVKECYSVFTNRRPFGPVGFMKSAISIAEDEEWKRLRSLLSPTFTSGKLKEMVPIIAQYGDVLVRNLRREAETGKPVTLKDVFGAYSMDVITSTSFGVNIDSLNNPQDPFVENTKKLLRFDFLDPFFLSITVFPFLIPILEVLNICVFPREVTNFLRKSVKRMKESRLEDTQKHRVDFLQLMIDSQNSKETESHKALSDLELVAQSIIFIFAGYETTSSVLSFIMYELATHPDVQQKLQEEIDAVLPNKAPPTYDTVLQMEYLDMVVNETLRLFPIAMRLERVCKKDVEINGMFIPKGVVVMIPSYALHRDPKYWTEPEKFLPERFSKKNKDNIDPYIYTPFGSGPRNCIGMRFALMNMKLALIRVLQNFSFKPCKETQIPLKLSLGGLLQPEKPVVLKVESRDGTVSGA

By LC50 is commonly meant the concentration that kills 50% of the test population. A word on the CC50: it is the concentration at which the toxic effect on the cells reaches its halfway point. Broadly, the EC50 is the midpoint of the concentration-response curve. Low values mean greater potency, high ones weaker potency. With `Cl.Cl.Cl.Cl.c1cc(NCCN2CCOCC2)c2ccc3c(ccc4c(NCCN5CCOCC5)ccnc43)c2n1`, the Activity entry in series [1] is reported as “Non-Toxic”; in [2], “Non-Toxic”; in series [3] it was “Non-Toxic”; in series [6], “Non-Toxic”; in series [7], “Non-Toxic”; in [8] it was “Dose-dependent effect”. The results for the Activity (in the series with Ebolavirus [9]; in [14]) were 90% and “Non-Toxic”, respectively. Also, the result in the series with HeLa [4] and in the series on Ebolavirus [11] was Active. In series [5], the selectivity ratio stood at 103. The LC50 in [8] amounted to 72.1 µM. For the same compound, the KSV at Albumin was determined as 1.13 ×10⁵ /M. Also, the CC50 at 2 h in [10] and in [13] was more than 20 µM each time. This compound came in with a concentration giving a half-maximal response (EC50) in the series on Ebolavirus [12] of 0.7 µM. In addition, the result in the series on Ebolavirus [15] was inactive.

The term kinetic solubility denotes the concentration staying in solution when a stock, usually in DMSO, is diluted into the medium. By half-life is commonly meant the time needed for the level to fall by half in the phase considered. Low readings indicate rapid decline, high ones slow decline. With `Cl.Cl.Cl.Cl.c1cc(NCCCCN2CCOCC2)c2ccc3c(ccc4c(NCCN5CCOCC5)ccnc43)c2n1`, the Activity entry in [16] is on record as “Non-Toxic”; in series [1], “Non-Toxic”; in [3] it was “Non-Toxic”; in the series with Zaire ebolavirus, 50%; in [6] it was “Non-Toxic”; in series [21] it was “Non-Toxic”. Also, the Activity result in series [7] is reported as “Non-Toxic”; in [8] it was “Dose-dependent effect”; in series [25], “Non-Toxic”; in series [14] it was “Non-Toxic”. Further, the microsomal CLint was 32.9 µL/min/mg in series [17] and 22.3 µL/min/mg in series [26]. Moreover, the result (with HeLa [4]; in series [18]; in the series on HeLa [19]; in the series on HeLa [23]; in the series with Ebolavirus [11]) was Active. Also, the selectivity ratio in series [5] turned out to be 73. In addition, the kinetic solubility in series [20] is more than 50 µg/mL. Moreover, the INH on Cytochrome P450 2C19 and at Cytochrome P450 3A4 was more than 10 µM each time. This compound yielded a half-life in series [22] of 1.03 h. Also, in series [8], the LC50 worked out at 18.9 µM. Besides, the KSV on Albumin amounted to 8.85 ×10⁴ /M. The result (in series [24]; in the series with Ebolavirus [15]) was inactive. The CC50 at 2 h was 8 µM in series [10] and 2.4 µM in series [13].
